From the array DNA melting data of Ke et al. (doi:10.1101/2024.01.08.574731)

What was measured:
[1] = folding enthalpy; higher = less favourable; fluorescence melt of hairpins on a sequencing array, two-state fit; conditions: sodium 0.088 M
Summary of the method: (§1)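 Cy3 signals were normalised both to pre-quench Cy3 and to control constructs. They came from library hairpins carrying annealed Cy3 and quencher oligos on a sequenced MiSeq flow cell, imaged in 50 mM Na-HEPES pH 8.0, 25 mM NaCl, in 2.5 °C steps up to 60 °C. Bootstrapped two-state fits gave melting temperature and folding enthalpy, and four replicates were combined by inverse variance. Fitted temperatures were then raised by 9.35 °C to match UV melts.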

[2] = melting temperature; fluorescence melt of hairpins on a sequencing array, two-state fit, raised by 9.35 °C to match UV melts; conditions: sodium 0.088 M
Summary of the method: as §1

Row | Sequence | folding enthalpy [1] | Tm [2]
1 | GGCGAGCGAAAGCTGGCC (((.(((....))).))) | -34.6 kcal/mol | 68 °C
2 | GCCATCGGAAACAATGGC (((((.(....).))))) | -29.6 kcal/mol | 44.7 °C
3 | GATCACAGAGTGATC ((((((...)))))) | -35 kcal/mol | 60.8 °C
4 | GATCGAAACGTCGATC ((((((....)))))) | -41.4 kcal/mol | 50.3 °C
5 | GGACCTCGAAAGAGTCC (((.(((....)))))) | -32.7 kcal/mol | 49.8 °C
6 | GTCTCCGAAAGGACGAC ((((((....))).))) | -27.5 kcal/mol | 46.7 °C
7 | GATCCGTGGCGGATC ((((((...)))))) | -41.5 kcal/mol | 56.3 °C
8 | GCGACGCGAAAGCGATGC ((..(((....)))..)) | -24.1 kcal/mol | 61.8 °C
9 | GGAAATGGAAACATTTCC (((((((....))))))) | -41.5 kcal/mol | 56.5 °C
10 | GGAACCCGAAAGGGTCC (((.(((....)))))) | -15.8 kcal/mol | 59.7 °C
11 | GCATACCCGAAAGGGTGC (((..(((....)))))) | -12.1 kcal/mol | 49.7 °C
12 | GTTGCCGAAAGGCCGAAC ((((((....)))..))) | -7.22 kcal/mol | 27.1 °C
13 | GGTTACGAAAGTATAACC ((((((....)))..))) | -20 kcal/mol | 37.2 °C
14 | GTAGACGGAAACGTCTGC (.(((((....))))).) | -24.6 kcal/mol | 55.1 °C
15 | GTTCTGAAAAGAAC (((((....))))) | -27.5 kcal/mol | 47 °C
16 | GACTTAGAAATAAGTC ((((((....)))))) | -30 kcal/mol | 43.8 °C
17 | GGATACGAAAGTACTCC ((((((....))).))) | -22.9 kcal/mol | 37.9 °C
18 | GATCGTAGCTACGATC ((((((....)))))) | -43.2 kcal/mol | 59 °C
19 | GATCGATCTATCGATC ((((((....)))))) | -42.5 kcal/mol | 56.3 °C
20 | GTCGGCGAAAGCCAGGAC ((((((....)))..))) | -13.7 kcal/mol | 49.9 °C
21 | GTAACCGGAAACGGTCAC ((.((((....)))).)) | -17.2 kcal/mol | 39.7 °C
22 | GGCGTAGAAATACGCC ((((((....)))))) | -37.5 kcal/mol | 66.1 °C
23 | GATCGTATCCACGATC ((((((....)))))) | -35.3 kcal/mol | 56.9 °C
24 | GGTTCTCGAAAGAGGACC (((.(((....))).))) | -42.8 kcal/mol | 57.2 °C

Row | Sequence | folding enthalpy [1] | Tm [2]
25 | GGAAATGCGAAAGCATCC (((..(((....)))))) | -11.7 kcal/mol | 37.1 °C
26 | GATCACTTAGGTGATC ((((((....)))))) | -41.6 kcal/mol | 57.6 °C
27 | GAGACCGCGAAAGCGCTC (((..(((....)))))) | -7.65 kcal/mol | 26.6 °C
28 | GCGTACCAACGC ((((....)))) | -21 kcal/mol | 53.6 °C
29 | GATCCGGGGTCGGATC ((((((....)))))) | -47.9 kcal/mol | 56.7 °C
30 | GGCATCTCGAAAGAGGCC (((..(((....)))))) | -26.6 kcal/mol | 51.2 °C
31 | GCTTGGGGAAACCCAGGC ((.((((....)))).)) | -36.8 kcal/mol | 52.4 °C
32 | GATCCGTCAGCGGATC ((((((....)))))) | -42.6 kcal/mol | 57.4 °C
33 | GCGCCCGCGAAAGCGCGC (((..(((....)))))) | -16.2 kcal/mol | 58.5 °C
34 | GCGGCGGGAAACCACCGC ((((.((....)).)))) | -41.7 kcal/mol | 60.3 °C
35 | GTCAGCGAAAGCTCGGAC ((((((....)))..))) | -12.4 kcal/mol | 37.3 °C
36 | GGAGTACCGAAAGGTTCC (((..(((....)))))) | -15 kcal/mol | 36.3 °C
37 | GATCACGCACGTGATC ((((((....)))))) | -40.5 kcal/mol | 68.9 °C
38 | GATCTTATCAAAGATC ((((((....)))))) | -33.1 kcal/mol | 44.2 °C
39 | GCGAATGATCGC ((((....)))) | -17.7 kcal/mol | 42.3 °C
40 | GCCTGGCGAAAGCTAAGC ((.(.((....)).).)) | -10.2 kcal/mol | 36.2 °C
41 | GCGCAGCGAAAGCGGGGC ((.(.((....)).).)) | -14.3 kcal/mol | 57.6 °C
42 | GCTAACCGAAAGGTCAGC (((.(((....))).))) | -29.7 kcal/mol | 49.7 °C
43 | GAAAATCCGAAAGGATTC (((..(((....)))))) | -11.8 kcal/mol | 33.4 °C
44 | GATCTTGCCTAAGATC ((((((....)))))) | -39.2 kcal/mol | 48.2 °C
45 | GCCCCCGAAAGGGCGGC ((((((....))).))) | -23.2 kcal/mol | 68.5 °C
46 | GAAAGCGAAAGCTTTC ((((((....)))))) | -34.9 kcal/mol | 64.7 °C
47 | GATCCAGAACTGGATC ((((((....)))))) | -37.6 kcal/mol | 56.4 °C
48 | GCAAACGAAAGTTCTTGC ((((((....)))..))) | -10 kcal/mol | 31.7 °C

Row | Sequence | folding enthalpy [1] | Tm [2]
49 | GCACGCGAAAGCGAATGC ((((((....)))..))) | -18.6 kcal/mol | 49.2 °C
50 | GGCCTTCGAAAGAATGCC (((.(((....))).))) | -33.1 kcal/mol | 48.3 °C
51 | GTTTGTGGAAACACAAGC (.(((((....))))).) | -23.1 kcal/mol | 45.1 °C
52 | GCGGTCGGAAACGATCGC (((.(((....))).))) | -34.8 kcal/mol | 67.3 °C
53 | GCTCCGCGAAAGCAGCGC ((.(.((....)).).)) | -17.1 kcal/mol | 43.7 °C
54 | GAGAAAGAAATTTCTC ((((((....)))))) | -18.8 kcal/mol | 36.4 °C
55 | GTGCGGGGAAACCCACAC (((.(((....))).))) | -37.9 kcal/mol | 51.6 °C
56 | GACCATGGAAACACGGTC ((((.((....)).)))) | -31.7 kcal/mol | 42.5 °C
57 | GCCACCGAAAGGTGCGGC ((((((....)))..))) | -13.1 kcal/mol | 60.8 °C
58 | GGTGTTCGAAAGAAAACC (((.(((....))).))) | -25.3 kcal/mol | 45.2 °C
59 | GGATAGCGAAAGCTTTCC (((.(((....))).))) | -29.7 kcal/mol | 49.3 °C
60 | GCCAGGGGAAACCCCAGC ((..(((....)))..)) | -21.5 kcal/mol | 38.3 °C
61 | GCTGTGGGAAACCATGGC ((..(((....)))..)) | -33.5 kcal/mol | 44.5 °C
62 | GTTTAGGGAAACCTAAAC (((((((....))))))) | -39.9 kcal/mol | 52.7 °C
63 | GATCTTGCCAAAGATC ((((((....)))))) | -39 kcal/mol | 55 °C
64 | GCACTGCGAAAGCACAGC ((..(((....)))..)) | -11.6 kcal/mol | 29.2 °C
65 | GATCGTACGTACGATC ((((((....)))))) | -36 kcal/mol | 57.9 °C
66 | GCTAATGAAAATTAGC ((((((....)))))) | -31.7 kcal/mol | 50 °C
67 | GTGCCTGGAAACAGGCGC (.(((((....))))).) | -20.3 kcal/mol | 65 °C
68 | CAACGGAAACGTTG (((((....))))) | -25.9 kcal/mol | 52.6 °C
69 | GGGTGCGGAAACGCGTCC ((..(((....)))..)) | -19.7 kcal/mol | 50.9 °C
70 | GCGGTAAACCGC ((((....)))) | -26.2 kcal/mol | 56 °C
71 | GATCCCTATAGGGATC ((((((....)))))) | -45.4 kcal/mol | 65.6 °C
72 | GACGAACGAAAGTTAGTC (((.(((....))).))) | -35.8 kcal/mol | 49.9 °C

Row | Sequence | folding enthalpy [1] | Tm [2]
73 | GATCATATAGATGATC ((((((....)))))) | -36.2 kcal/mol | 45.6 °C
74 | GATCTGCCAACAGATC ((((((....)))))) | -38.3 kcal/mol | 50 °C
75 | GCGCGGCGAAAGCACCGC (((..((....))..))) | -16.6 kcal/mol | 56.1 °C
76 | GATCATTTACATGATC ((((((....)))))) | -35.2 kcal/mol | 46.3 °C
77 | GATGACGAAAGTCCATC ((((((....))).))) | -17.2 kcal/mol | 41.5 °C
78 | GATCTGATTCAGATC ((((((...)))))) | -35.8 kcal/mol | 48.7 °C
79 | GATCTCAGATGAGATC ((((((....)))))) | -36.3 kcal/mol | 52.5 °C
80 | GCCCCCGAAAGGGAAGGC ((((((....)))..))) | -27 kcal/mol | 55.7 °C
81 | GCATCGCGAAAGCCAGGC ((.(.((....)).).)) | -10.4 kcal/mol | 37.2 °C
82 | GAGTGTACGAAAGTACTC (((..(((....)))))) | -11.7 kcal/mol | 32.8 °C
83 | GAGGCTGGAAACGGCTTC ((.((.(....).)).)) | -20.8 kcal/mol | 36.6 °C
84 | GGTTACGAAAGTAGGACC ((((((....)))..))) | -11.5 kcal/mol | 32 °C
85 | CGAACGGAAACGTTTTCG ((((((....)))..))) | -16.3 kcal/mol | 30.4 °C
86 | GTGGCCGAAAGGCGCCAC ((((((....)))..))) | -13.7 kcal/mol | 49 °C
87 | GTGCTCGAAAGAGCGCAC ((((((....)))..))) | -11.6 kcal/mol | 57.1 °C
88 | GATGAGCGAAAGCTAATC (((.(((....))).))) | -24.9 kcal/mol | 46.6 °C
89 | GTGCAAGGAAACTTGTAC ((.((((....)))).)) | -32.5 kcal/mol | 45 °C
90 | GCTTTCGAAAGAAGTAGC ((((((....)))..))) | -23 kcal/mol | 34 °C
91 | GATTGCGCGAAAGCGATC (((..(((....)))))) | -9.1 kcal/mol | 32 °C
92 | CCCAGGAAACTGGG (((((....))))) | -20.4 kcal/mol | 54.3 °C
93 | GCTTGAGGAAACCCAAGC (((((.(....).))))) | -37 kcal/mol | 46 °C
